Measured values from ChEMBL document CHEMBL5113557, “Structural Basis for Inhibition of Mutant EGFR with Lazertinib (YH25448)” (ACS Med Chem Lett, 2022).
Active and inactive are the calls of the source. No cut-off for these calls is given here.

Assays:
[1] = tested on: BaF3; experiment: Antiproliferative activity against mouse BAF3 cells harboring EGFR L858R/T790M mutant after 72 hrs by resazurin dye-based fluorescence assay; type: functional, cell-based; settings: BaF3, 72 h
Outline: (§1)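 Ba/F3 cells engineered to express each target were exposed to inhibitor for 72 h, after which proliferation was measured.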

[2] = target: T1, Receptor tyrosine-protein kinase erbB-2 (Homo sapiens, UniProt P04626); experiment: Inhibition of recombinant human N-terminal GST-tagged HER2 wild type (679 to 1255 residues) expressed in baculovirus infected Sf9 insect cells using AQT0794 measured up to 240 mins by fluorescence assay
T1 sequence (P04626 whole entry, the tested form may be a part): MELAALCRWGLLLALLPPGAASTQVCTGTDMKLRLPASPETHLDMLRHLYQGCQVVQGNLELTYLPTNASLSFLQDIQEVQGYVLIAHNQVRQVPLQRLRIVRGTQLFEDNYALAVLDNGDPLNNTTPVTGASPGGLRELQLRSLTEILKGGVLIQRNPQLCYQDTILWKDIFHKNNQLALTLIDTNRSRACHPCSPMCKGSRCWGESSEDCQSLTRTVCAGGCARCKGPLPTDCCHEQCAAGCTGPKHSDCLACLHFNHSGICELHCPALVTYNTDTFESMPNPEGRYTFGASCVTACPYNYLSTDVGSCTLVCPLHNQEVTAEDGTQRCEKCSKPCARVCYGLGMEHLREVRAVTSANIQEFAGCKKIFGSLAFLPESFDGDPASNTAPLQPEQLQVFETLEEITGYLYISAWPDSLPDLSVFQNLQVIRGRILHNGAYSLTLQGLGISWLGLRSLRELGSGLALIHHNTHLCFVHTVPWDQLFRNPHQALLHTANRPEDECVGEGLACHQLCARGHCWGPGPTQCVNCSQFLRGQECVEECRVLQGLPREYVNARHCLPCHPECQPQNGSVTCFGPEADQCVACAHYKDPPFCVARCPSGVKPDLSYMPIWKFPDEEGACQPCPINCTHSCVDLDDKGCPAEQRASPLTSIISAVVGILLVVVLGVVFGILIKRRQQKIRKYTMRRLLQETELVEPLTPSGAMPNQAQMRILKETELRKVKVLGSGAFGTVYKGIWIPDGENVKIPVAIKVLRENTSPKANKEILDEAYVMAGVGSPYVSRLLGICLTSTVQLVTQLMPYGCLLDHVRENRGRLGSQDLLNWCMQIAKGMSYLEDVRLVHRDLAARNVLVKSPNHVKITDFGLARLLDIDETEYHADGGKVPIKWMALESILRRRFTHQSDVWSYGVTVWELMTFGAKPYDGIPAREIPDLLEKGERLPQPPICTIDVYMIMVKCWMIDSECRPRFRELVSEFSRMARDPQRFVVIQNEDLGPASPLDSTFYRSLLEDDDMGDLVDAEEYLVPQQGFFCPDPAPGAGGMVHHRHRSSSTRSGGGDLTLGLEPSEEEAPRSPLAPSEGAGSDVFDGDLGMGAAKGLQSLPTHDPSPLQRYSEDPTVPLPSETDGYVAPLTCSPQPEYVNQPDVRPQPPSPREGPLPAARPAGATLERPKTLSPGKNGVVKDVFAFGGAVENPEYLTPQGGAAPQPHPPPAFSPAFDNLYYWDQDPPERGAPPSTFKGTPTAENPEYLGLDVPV
Outline: (§2)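 Time-dependent kinetic assay on the HER2 kinase domain with 1000 μM ATP and 15 μM Sox-based substrate sensor. Data come from a single experiment run in duplicate. kinact and Ki were obtained from a two-step fit, and errors are the standard error from the fit.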

[3] = target: T1, Receptor tyrosine-protein kinase erbB-2; experiment: Inhibition of HER2 in human BT474 cells assessed as reduction in autophosphorylation at Y1221/1222 residue at 5 to 100 nM after 6 hrs by Western blot analysis; type: cell-based; settings: BT-474, dose 5-100 nM
Outline: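 BT474 HER2-overexpressing breast cancer cells were treated with inhibitor at a range of doses for 6 h. Phospho-HER2 (pY1221/1222) was detected by Western blot. The blots shown are representative of three independent experiments.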

[4] = tested on: BaF3; experiment: Antiproliferative activity against mouse BAF3 cells harboring EGFR L858R mutant after 72 hrs by resazurin dye-based fluorescence assay; type: functional, cell-based; settings: BaF3, 72 h; outline: as §1
[5] = tested on: Epidermal growth factor receptor (Homo sapiens), P00533 [L858R,T790M]; settings: NCI-H1975, dose 5-50 nM, time 2.0 hrs
Epidermal growth factor receptor (Homo sapiens), P00533 [L858R,T790M], sequence (P00533 whole entry T790M/L858R, looked up): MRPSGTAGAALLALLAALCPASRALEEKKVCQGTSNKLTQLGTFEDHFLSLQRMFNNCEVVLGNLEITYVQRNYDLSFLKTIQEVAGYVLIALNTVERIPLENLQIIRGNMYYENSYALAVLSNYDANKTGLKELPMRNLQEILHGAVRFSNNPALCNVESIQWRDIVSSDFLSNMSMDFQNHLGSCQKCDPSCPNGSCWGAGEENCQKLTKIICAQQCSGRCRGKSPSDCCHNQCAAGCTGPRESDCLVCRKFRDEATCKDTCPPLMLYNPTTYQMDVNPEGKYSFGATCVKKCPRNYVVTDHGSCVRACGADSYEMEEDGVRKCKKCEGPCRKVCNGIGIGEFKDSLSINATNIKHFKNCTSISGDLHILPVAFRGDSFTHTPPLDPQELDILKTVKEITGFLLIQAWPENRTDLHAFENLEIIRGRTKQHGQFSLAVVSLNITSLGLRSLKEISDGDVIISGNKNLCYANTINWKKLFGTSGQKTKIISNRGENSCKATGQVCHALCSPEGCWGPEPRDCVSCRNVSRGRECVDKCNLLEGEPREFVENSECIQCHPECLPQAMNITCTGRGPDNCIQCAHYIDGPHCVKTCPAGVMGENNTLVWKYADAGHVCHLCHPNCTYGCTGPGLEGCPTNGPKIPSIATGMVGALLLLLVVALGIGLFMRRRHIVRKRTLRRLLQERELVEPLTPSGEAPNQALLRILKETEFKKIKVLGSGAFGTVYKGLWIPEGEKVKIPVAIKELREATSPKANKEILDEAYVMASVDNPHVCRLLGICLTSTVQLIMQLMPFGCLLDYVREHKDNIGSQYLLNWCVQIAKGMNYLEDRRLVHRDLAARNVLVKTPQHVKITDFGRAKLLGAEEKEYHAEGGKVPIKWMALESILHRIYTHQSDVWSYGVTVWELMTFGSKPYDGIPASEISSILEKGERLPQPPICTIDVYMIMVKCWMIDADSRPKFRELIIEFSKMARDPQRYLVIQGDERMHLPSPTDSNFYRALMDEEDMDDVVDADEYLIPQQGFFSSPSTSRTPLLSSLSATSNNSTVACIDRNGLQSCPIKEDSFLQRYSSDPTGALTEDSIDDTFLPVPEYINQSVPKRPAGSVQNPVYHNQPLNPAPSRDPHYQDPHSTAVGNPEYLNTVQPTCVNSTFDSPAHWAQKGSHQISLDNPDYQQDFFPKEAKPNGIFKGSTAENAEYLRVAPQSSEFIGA

[6] = tested on: BaF3; experiment: Antiproliferative activity against mouse BAF3 cells harboring HER2 wild type after 72 hrs by resazurin dye-based fluorescence assay; type: functional, cell-based; settings: BaF3, 72 h; outline: as §1
[7] = target: T2, Epidermal growth factor receptor (Homo sapiens, UniProt P00533); experiment: Inhibition of recombinant human N-terminal GST-tagged EGFR wild type (669 to 1210 residues) expressed in baculovirus infected Sf21 insect cells insect cells using AQT0734 as substrate measured up to 240 mins by fluorescence assay
T2 sequence (P00533 whole entry, the tested form may be a part): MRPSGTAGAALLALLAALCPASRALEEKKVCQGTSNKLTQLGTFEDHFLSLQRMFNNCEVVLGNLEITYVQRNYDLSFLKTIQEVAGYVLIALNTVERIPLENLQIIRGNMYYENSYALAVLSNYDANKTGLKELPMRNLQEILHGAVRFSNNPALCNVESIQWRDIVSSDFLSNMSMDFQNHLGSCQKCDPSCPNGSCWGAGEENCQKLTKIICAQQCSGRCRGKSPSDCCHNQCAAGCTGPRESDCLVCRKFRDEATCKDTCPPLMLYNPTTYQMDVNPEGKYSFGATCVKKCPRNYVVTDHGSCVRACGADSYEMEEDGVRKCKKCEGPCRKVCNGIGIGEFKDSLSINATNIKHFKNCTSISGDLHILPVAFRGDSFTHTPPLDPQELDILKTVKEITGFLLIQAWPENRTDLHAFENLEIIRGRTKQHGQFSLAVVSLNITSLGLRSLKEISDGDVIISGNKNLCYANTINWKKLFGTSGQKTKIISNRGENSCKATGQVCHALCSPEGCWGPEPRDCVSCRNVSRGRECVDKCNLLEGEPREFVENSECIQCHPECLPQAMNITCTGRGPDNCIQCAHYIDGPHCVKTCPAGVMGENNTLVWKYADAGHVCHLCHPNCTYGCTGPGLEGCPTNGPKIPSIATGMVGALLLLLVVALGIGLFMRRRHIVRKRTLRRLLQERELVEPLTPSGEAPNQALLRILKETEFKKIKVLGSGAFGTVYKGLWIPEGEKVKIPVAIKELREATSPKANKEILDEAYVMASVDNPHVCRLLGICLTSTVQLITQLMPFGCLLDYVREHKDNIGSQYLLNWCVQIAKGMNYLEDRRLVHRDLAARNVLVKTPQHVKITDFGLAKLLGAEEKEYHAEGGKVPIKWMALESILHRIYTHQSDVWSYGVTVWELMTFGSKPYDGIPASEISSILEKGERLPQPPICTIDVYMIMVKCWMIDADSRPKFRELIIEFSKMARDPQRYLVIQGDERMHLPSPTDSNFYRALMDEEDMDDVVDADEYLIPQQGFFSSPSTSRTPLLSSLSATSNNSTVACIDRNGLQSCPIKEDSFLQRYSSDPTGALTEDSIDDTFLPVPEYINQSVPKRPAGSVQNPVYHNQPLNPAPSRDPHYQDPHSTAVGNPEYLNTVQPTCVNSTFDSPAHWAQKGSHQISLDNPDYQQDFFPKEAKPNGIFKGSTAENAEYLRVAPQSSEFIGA

[8] = target: Epidermal growth factor receptor (Homo sapiens, UniProt P00533, L858R/T790M); experiment: Inhibition of recombinant human N-terminal GST-tagged EGFR (669 to 1210 residues) (unknown origin) L858R/T790M mutant expressed in baculovirus infected Sf21 insect cells using AQT0734 as substrate measured up to 240 mins by fluorescence assay
Epidermal growth factor receptor (Homo sapiens, UniProt P00533, L858R/T790M), sequence (P00533 25-1210 T790M/L858R limits assumed): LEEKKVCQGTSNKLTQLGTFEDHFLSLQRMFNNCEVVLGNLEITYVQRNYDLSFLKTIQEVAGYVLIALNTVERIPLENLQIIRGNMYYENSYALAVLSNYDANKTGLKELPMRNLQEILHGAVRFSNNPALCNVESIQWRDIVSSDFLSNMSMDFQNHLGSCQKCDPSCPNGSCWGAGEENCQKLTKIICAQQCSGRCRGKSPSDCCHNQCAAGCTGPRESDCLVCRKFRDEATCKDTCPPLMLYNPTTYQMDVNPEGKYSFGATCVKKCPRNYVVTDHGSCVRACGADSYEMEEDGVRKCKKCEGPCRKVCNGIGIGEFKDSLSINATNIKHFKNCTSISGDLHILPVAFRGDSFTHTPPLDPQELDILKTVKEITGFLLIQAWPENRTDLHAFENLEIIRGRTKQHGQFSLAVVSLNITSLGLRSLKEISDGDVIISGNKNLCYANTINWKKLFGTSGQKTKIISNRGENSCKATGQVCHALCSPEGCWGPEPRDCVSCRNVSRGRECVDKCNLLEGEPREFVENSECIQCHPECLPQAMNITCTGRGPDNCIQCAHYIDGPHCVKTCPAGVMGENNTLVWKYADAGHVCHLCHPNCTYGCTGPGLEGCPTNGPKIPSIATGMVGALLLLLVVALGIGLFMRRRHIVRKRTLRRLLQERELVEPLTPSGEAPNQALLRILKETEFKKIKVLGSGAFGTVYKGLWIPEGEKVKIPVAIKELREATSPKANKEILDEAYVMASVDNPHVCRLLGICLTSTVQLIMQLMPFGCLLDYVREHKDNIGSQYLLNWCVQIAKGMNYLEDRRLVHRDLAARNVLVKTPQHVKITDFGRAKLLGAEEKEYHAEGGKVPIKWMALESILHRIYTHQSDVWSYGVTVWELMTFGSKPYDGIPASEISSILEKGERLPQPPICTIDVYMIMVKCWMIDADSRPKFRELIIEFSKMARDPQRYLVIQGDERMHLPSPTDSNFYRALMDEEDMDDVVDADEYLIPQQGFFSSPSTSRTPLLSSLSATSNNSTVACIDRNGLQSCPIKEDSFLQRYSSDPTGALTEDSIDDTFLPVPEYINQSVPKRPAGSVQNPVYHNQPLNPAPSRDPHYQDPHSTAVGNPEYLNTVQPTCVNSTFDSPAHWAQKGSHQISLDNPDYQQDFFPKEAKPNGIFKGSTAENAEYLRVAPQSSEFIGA

[9] = target: T1, Receptor tyrosine-protein kinase erbB-2; experiment: Inhibition of recombinant human N-terminal GST-tagged HER2 wild type (679 to 1255 residues) expressed in baculovirus infected Sf9 insect cells assessed as Kinact using AQT0794 as substrate measured up to 240 mins by fluorescence assay; outline: as §2
[10] = target: T1, Receptor tyrosine-protein kinase erbB-2; experiment: Inhibition of recombinant human N-terminal GST-tagged HER2 wild type (679 to 1255 residues) expressed in baculovirus infected Sf9 insect cells assessed as Kinact/Ki ratio using AQT0794 measured up to 240 mins by fluorescence assay; outline: as §2
[11] = organism: Homo sapiens; experiment: Selectivity ratio of Kinact/Ki for human N-terminal GST-tagged EGFR (669 to 1210 residues) (unknown origin) L858R/T790M mutant to Kinact/Ki for human N-terminal GST-tagged EGFR wild type (669 to 1210 residues) (unknown origin)
[12] = organism: Homo sapiens; experiment: Selectivity ratio of Ki for human N-terminal GST-tagged EGFR wild type (669 to 1210 residues) (unknown origin) to Ki for human N-terminal GST-tagged EGFR L858R/T790M mutant (669 to 1210 residues) (unknown origin)
[13] = organism: Homo sapiens; experiment: Selectivity ratio of Kinact for human N-terminal GST-tagged EGFR (669 to 1210 residues) (unknown origin) L858R/T790M mutant to Kinact for human N-terminal GST-tagged EGFR wild type (669 to 1210 residues) (unknown origin)
[14] = target: T2, Epidermal growth factor receptor; settings: Sf21, time <= 240.0 min
[15] = tested on: Epidermal growth factor receptor (Homo sapiens), P00533 [L858R,T790M]; settings: Sf21, time <= 240.0 min

Row | SMILES | EC50 [1] | Ki [2] | inhibition [3] | EC50 [4] | inhibition [5] | EC50 [6] | Ki [7] | Ki [8] | Kinact [9] | Ratio [10] | Selectivity ratio [11] | Ratio Ki [12] | Selectivity ratio [13] | Kinact [14] | Kinact [15]
1 | C=CC(=O)Nc1ccc(OC)c(Nc2cc(-c3[nH]c(SC)nc3-c3ccc(F)cc3)ccn2)c1 | 21 nM | 142 nM | Active | 0.51 nM | Active | – | – | – | – | – | – | – | – | – | –
2 | C=CC(=O)Nc1cc(Nc2nccc(-c3cn(C)c4ccccc34)n2)c(OC)cc1N(C)CCN(C)C [OSIMERTINIB] | 14 nM | – | Active | 3.2 nM | – | 34 nM | – | – | – | – | – | – | – | – | –
3 | C=CC(=O)Nc1cc(Nc2nccc(-n3cc(CN(C)C)c(-c4ccccc4)n3)n2)c(OC)cc1N1CCOCC1 [LAZERTINIB] | 7.4 nM | 437 nM | Active | 4.8 nM | Active | > 100 nM | 271 nM | 34 nM | 0.166 min⁻¹ | 6310 M⁻¹ s⁻¹ | 3.2 | 8 | 0.36 | 0.648 min⁻¹ | 0.235 min⁻¹
